*1 amine or outer side, *2 acyl side, *3 side chain or, on linkers, in order; H or OH if unused. Where a SMILES comes first, the peptide text is derived from it. Side-chain parts run from the residue outwards. [ ]: non-standard residue; d: D form. The star is where a group is joined. X1 = COc1cc2c3cc1OCCOc1cc4c(cc1OC)Cc1cc5c(OC)cc1Cc1cc(c(OCc6cn(CCC(=O)*)nn6)cc1C4)OCCOc1cc(c(cc1OC)Cc1cc(c(OC)cc1C3)OCCO5)C2; Pteroyl = Nc1nc2ncc(CNc3ccc(C(=O)*)cc3)nc2c(=O)[nH]1; γGlu = O=C(O)[C@H](CCC(=O)[*:2])N[*:1]; AEEEA = NCCOCCOCCOCC(=O)O; StBu = CC(C)(C)S*
Legend:
[1] = target: reduced folate carrier (RFC); conditions: low affinity folate carrier RFC; cited from earlier work
[2] = target: folate receptor (FR); conditions: high affinity FR, 1:1 stoichiometry; cited from earlier work
[3] = at 300 K; cited from earlier work
[4] = target: folate binding protein (FBP) (Bos taurus, UniProt P02702); test: Hyperpolarized 129Xe NMR with folate binding protein; conditions: 30 μM FBP, 30 and 60 μM biosensor, acetate buffer pH 5.0 with and without 10% glycerol, incubated 30 min
Sequence of folate binding protein (FBP) (P02702 20-241): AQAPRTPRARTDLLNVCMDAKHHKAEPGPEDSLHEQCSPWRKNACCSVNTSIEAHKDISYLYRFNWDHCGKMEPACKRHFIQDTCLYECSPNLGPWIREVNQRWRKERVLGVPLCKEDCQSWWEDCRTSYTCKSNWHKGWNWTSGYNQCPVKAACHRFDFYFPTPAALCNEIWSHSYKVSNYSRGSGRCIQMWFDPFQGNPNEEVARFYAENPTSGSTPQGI

[5] = system: KB (FR+) cells; test: MTT cell viability assay, KB cells; type: cell-based, human; conditions: 100 μM (highest concentration), 24 h incubation
How it was run: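 KB cells kept in RPMI-1640 (25 mM HEPES, 2 mM L-glutamine, 15% fetal calf serum, penicillin/streptomycin) and seeded at 25 000 per well overnight. Unlabelled test conjugate added in triplicate at final 0–100 μM for 24 h in the dark. Cells then DPBS-washed thrice and given MTT (5 mg/mL solution) for 3 h. Formazan was dissolved in DMSO and read at 540 nm. Viability is expressed as percent of untreated-control absorbance.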

[6] = Solubility in water after HPLC purification; type: physicochemical; conditions: after cleavage from solid support and reverse-phase HPLC purification

SMILES: CN1c2c(nc(N)[nH]c2=O)NCC1CNc1ccc(C(=O)N[C@@H](CCC(=O)O)C(=O)O)cc1 (stereo partly drawn) [5-methyltetrahydrofolate, 5-methyl tetrahydrofolate]
- dissociation constant [1]: micromolar
- Kd [2]: 0.1 to 1 nM

SMILES: [Xe] [129Xe]
- water solubility [3]: 4.2 mM atm^–1

SMILES: COc1cc2c3cc1OCCOc1cc4c(cc1OC)Cc1cc5c(OC)cc1Cc1cc(c(OCc6cn(CCC(=O)N[C@@H](CCCCNC(=O)CC[C@H](NC(=O)c7ccc(NCc8cnc9nc(N)[nH]c(=O)c9n8)cc7)C(=O)O)C(=O)N[C@@H](CCCCN)C(=O)N[C@@H](CCCNC(=N)N)C(=O)N[C@@H](CCCCN)C(=O)N[C@@H](CCCNC(=N)N)C(=O)N[C@@H](CCCCN)C(=O)NCCOCCOCCOCC(=O)N[C@@H](CCCNC(=N)N)C(=O)N[C@@H](CCCCN)C(=O)N[C@@H](CSSC(C)(C)C)C(=O)N[C@@H](CCCNC(=N)N)C(N)=O)nn6)cc1C4)OCCOc1cc(c(cc1OC)Cc1cc(c(OC)cc1C3)OCCO5)C2 [compound 24] (X1-K([γGlu-Pteroyl])KRKRK[AEEEA]RKC(StBu)R-NH2)
- protein bound 129Xe NMR signal [4]: no observable protein bound signal
- viability (maximum toxicity) [5]: 23%
- solubility in water [6]: readily soluble in water

From PMC4306503 (Bioconjugate Chemistry, 2014)
